The values below come from ChEMBL document CHEMBL4308830, “Design, Synthesis, and Characterization of 4-Undecylpiperidine-2-carboxamides as Positive Allosteric Modulators of the Serotonin (5-HT) 5-HT2C Receptor” (J Med Chem, 2018).

In data set [1] the target is T1, 5-hydroxytryptamine receptor 2C (Homo sapiens) (UniProt P28335).
T1 sequence (whole entry): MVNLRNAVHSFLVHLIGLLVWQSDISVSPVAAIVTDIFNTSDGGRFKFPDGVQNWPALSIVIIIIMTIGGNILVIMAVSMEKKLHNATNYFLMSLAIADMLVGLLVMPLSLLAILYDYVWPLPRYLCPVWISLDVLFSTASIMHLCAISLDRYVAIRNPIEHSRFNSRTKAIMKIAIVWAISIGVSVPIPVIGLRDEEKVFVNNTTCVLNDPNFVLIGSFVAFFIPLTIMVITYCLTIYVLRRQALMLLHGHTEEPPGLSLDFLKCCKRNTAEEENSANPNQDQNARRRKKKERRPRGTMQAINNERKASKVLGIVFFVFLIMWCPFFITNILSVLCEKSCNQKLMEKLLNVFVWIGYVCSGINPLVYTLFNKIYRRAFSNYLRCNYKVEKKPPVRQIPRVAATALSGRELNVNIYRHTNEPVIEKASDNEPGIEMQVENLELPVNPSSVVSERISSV
Briefly: Positive allosteric modulation of human 5-HT2CR expressed in CHO cells assessed as 5-HT-induced intracellular calcium release at 1 nM preincubated for 15 mins followed by 5-HT addition by calcium-4 dye based FLIPR assay (reference value: 100%). Format: functional, cell-based. In short, it runs like this: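 CHO cells stably expressing human unedited INI 5-HT2CR were plated, serum-starved 3 h, then loaded with Calcium 4 dye plus 2.5 mM probenecid (60 min 37 °C, then 15 min RT). Compound (1 nM) was added; the read after this addition gave intrinsic agonism. 5-HT (10 pM–10 μM) followed 15 min later. FLIPR-TETRA: 10 s baseline, 1 s reads for 120 s after compound and 360 s after 5-HT. Emax came from 4-parameter fits, ≥3 biological replicates in triplicate.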

Data set [2] has as its target 5-hydroxytryptamine receptor 7 (Homo sapiens) (UniProt P34969). Briefly: Displacement of [3H]-LSD from recombinant human 5-HT7R expressed in HEK cell membranes at 10 uM after 90 mins by scintillation counting method relative to control. In general terms: In a radioligand displacement assay an active substance lowers the binding of a labelled ligand.
The nature of data set [3]: AUC (0 to infinity) in Sprague-Dawley rat at 5 mg/kg, iv administered as single dose. Format: ADME, organism-based. The arrangement: dose 5 mg/kg, time infinity, route intravenous. To be noted: in vivo.
The subject of data set [4] is Rattus norvegicus. Kind of data set: Effect on inactive lever presses in Sprague-Dawley rat at 1 mg/kg, ip administered as single dose 15 mins prior to self administration of cocaine. To be noted: in vivo, 0.25 h. Format: organism-based. In short, it runs like this: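 Catheterized male Sprague–Dawley rats self-administered cocaine (0.75 mg/kg/infusion iv, each paired with light/pump cue) in 14 daily 180 min sessions, reaching FR5 stability. After 24 h they received saline (1 mL/kg ip) or compound (1 mg/kg ip) 15 min before a cue reactivity test.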

Sequence of 5-hydroxytryptamine receptor 7 (Homo sapiens) (P34969 whole entry): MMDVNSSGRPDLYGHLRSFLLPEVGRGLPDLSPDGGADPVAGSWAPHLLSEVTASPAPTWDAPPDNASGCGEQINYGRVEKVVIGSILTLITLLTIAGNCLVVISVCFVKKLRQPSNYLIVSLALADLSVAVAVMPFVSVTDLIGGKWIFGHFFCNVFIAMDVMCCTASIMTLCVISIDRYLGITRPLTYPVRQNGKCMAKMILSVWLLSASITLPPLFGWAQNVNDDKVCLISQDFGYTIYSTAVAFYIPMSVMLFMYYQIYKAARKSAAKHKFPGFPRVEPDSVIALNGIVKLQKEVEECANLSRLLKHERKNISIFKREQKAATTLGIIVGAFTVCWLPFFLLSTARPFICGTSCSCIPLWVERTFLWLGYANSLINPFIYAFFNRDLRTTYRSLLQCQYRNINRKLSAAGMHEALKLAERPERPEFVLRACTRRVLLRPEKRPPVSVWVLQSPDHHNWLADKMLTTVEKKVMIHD

A word on the Emax: it is the maximal effect, on the per cent scale that the assay sets. Broadly, the inhibition is how much of the control response was suppressed. A word on the AUC: it is concentration integrated over time. A lower AUC goes with less exposure. As to `CCCCCCCCCCC[C@@H]1CCN[C@H](C(=O)NCC(O)CO)C1` (relative stereo), in data set [1], the Emax came to 123%. Also, in data set [2], the inhibition amounted to 26.8%. This compound also showed an AUC in data set [3] of 939 ng·h/mL. The Activity entry in data set [4] is “Non-Toxic”.
